Series [1] can be described thus: Lipophilicity, log D at pH 7.4. The series is classed as physicochemical. To be noted: buffer. The method, boiled down: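 Shake-flask partition of about 25 kBq 18F-labeled compound between 1-octanol and PBS pH 7.4, mixed 3 min at room temperature and centrifuged. Triplicate 100 µL samples of each phase are gamma-counted. log D7.4 = log(cpm octanol/cpm buffer), from 2–3 independent experiments in triplicate, mean ± SD.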

Series [2] is described as follows: Stability in human serum at 37 degC after 90 mins. The series is classed as ADME, cell-free. To be noted: read-out: Stability. The method, boiled down: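 PBS-formulated 18F-labeled compound (20 µL, 250 MBq/mL) is added to 200 µL human serum and incubated at 37 °C for up to 90 min. The percentage of intact radioligand is reported.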
Series [3] deals with T1, D(2) dopamine receptor (Homo sapiens, UniProt P14416). In words: Displacement of [3H]spiperone from cloned human dopamine D2S receptor expressed in CHO cells. The series is classed as cell-based. In general terms: In a radioligand displacement assay an active substance lowers the binding of a labelled ligand.
T1 sequence (P14416 whole entry): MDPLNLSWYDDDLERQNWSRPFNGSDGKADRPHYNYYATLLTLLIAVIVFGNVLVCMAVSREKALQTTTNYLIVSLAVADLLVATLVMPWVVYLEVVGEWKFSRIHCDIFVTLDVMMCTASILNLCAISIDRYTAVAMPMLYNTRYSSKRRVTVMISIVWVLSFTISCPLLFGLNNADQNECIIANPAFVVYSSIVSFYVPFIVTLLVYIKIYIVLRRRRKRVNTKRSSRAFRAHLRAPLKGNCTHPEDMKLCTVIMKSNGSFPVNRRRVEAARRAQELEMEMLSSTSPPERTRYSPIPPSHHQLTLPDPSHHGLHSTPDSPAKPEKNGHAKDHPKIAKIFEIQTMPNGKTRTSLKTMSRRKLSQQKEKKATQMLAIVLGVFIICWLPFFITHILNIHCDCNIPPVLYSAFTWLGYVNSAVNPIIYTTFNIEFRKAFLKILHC
Series [4] deals with D(3) dopamine receptor (Homo sapiens, UniProt P35462). The series is described as follows: Displacement of [3H]spiperone from cloned human dopamine D3 receptor expressed in CHO cells. The class given is cell-based.
Chain of D(3) dopamine receptor (P35462 whole entry): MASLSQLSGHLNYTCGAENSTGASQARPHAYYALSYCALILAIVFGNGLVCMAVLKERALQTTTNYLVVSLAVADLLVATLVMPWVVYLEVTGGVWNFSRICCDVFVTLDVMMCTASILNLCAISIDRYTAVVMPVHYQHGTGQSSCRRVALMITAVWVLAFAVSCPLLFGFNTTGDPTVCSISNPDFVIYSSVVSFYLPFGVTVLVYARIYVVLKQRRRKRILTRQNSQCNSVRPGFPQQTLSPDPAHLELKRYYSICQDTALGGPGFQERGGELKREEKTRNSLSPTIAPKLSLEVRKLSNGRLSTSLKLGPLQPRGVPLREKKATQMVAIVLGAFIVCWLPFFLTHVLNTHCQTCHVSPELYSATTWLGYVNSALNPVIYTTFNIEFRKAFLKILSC
A short description of series [5]: Displacement of [3H]8-OH-DPAT from 5HT1A receptor in pig cortical membranes. The class given is cell membranes, Sus scrofa. The method, boiled down: (§1)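 Competition binding on porcine cortical membranes. Radioligands, each at 0.5 nM final: [3H]8-OH-DPAT for 5-HT1A, [3H]ketanserin for 5-HT2, [3H]prazosin for α1.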
Series [6] has as its target T1, D(2) dopamine receptor. The series is described as follows: Displacement of [3H]spiperone from cloned human dopamine D2L receptor expressed in CHO cells. The class given is cell-based.
The nature of series [7]: Displacement of [3H]prazosin from adrenergic alpha1 receptor in pig cortical membranes. The class given is cell membranes, Sus scrofa. In outline:
as §1

A short description of series [8]: Displacement of [3H]spiperone from cloned human dopamine D4.4 receptor expressed in CHO cells. The class given is cell-based.
Series [9] addresses D(1A) dopamine receptor (Sus scrofa, UniProt P50130). In words: Displacement of [3H][…] from dopamine D1 receptor in pig striatal membrane. The series is classed as cell membranes, Striatum.
In series [10] the target is 5-hydroxytryptamine receptor 2A (Sus scrofa, UniProt P50129). In words: Displacement of [3H]ketanserin from 5HT2 receptor in pig cortical membranes. The series is classed as cell membranes. The method, boiled down: as §1
Chain of 5-hydroxytryptamine receptor 2A (P50129 whole entry): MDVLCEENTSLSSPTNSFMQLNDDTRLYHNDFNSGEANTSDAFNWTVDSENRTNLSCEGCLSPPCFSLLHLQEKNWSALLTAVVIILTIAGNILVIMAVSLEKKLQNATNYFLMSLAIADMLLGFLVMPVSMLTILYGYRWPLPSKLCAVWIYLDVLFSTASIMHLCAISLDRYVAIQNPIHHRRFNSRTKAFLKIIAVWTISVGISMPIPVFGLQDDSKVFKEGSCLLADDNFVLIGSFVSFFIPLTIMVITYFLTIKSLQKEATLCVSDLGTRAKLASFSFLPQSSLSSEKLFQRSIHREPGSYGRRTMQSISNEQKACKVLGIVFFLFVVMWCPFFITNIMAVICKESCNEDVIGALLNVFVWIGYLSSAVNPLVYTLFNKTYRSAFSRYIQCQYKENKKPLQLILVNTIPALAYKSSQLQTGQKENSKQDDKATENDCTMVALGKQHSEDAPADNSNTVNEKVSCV
The species named for series [11] is Homo sapiens. The series is described as follows: Selectivity for human dopamine D4.4 receptor over human dopamine D2L receptor.
The nature of series [12]: Agonist activity at rat dopamine D4.2 receptor expressed in CHO10001A cells assessed as incorporation of [3H]thymidine relative to quinpirole. The series is classed as functional.
The species named for series [13] is Homo sapiens. In words: Selectivity for human dopamine D4.4 receptor over human dopamine D3 receptor.
Series [14] can be described thus: Agonist activity at rat dopamine D4.2 receptor expressed in CHO10001A cells assessed as incorporation of [3H]thymidine. The series is classed as functional, cell-based.
The species entered for series [15] is Homo sapiens. In words: Selectivity for human dopamine D4.4 receptor over human dopamine D2S receptor.
The target of series [16] is T2, D(4) dopamine receptor (Rattus norvegicus) (UniProt P30729).
T2 sequence (whole entry): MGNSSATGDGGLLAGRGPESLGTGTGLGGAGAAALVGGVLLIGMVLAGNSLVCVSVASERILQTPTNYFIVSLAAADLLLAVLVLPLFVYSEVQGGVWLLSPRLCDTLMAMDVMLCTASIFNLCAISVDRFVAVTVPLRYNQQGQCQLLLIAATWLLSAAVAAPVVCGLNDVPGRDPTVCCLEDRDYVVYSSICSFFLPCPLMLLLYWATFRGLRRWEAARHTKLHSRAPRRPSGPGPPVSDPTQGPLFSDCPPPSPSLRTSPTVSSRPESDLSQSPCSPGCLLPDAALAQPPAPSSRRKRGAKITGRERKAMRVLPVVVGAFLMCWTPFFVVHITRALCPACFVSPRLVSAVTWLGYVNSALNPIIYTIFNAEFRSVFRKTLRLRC
In words: Displacement of 2-[4-(2-(2-[18F]fluoroethoxy)phenyl)piperazin-1-ylmethyl]pyrazolo[1,5-alpha]pyridine from dopamine D4 receptor in Sprague-Dawley rat brain. The method, boiled down:
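In vitro autoradiography on 20 µm coronal brain cryosections from female Sprague–Dawley rats. Sections are preincubated 2 × 5 min, then incubated 60 min at room temperature with 110 kBq/mL [18F] radioligand, ± competitor (1 µM). Buffer: Tris-HCl, NaCl, EDTA, MgCl2 pH 7.4, with 0.5 µM DTG and 0.1 µM pindolol. Sections are washed cold, imaged by real-time autoradiography, and ROI intensities (cpm/mm2) are defined by HE counterstaining.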

This note sets out measurements from ChEMBL document CHEMBL1143102, “Synthesis, radiofluorination, and in vitro evaluation of pyrazolo[1,5-a]pyridine-based dopamine D4 receptor ligands: discovery of an inverse agonist radioligand for PET” (J Med Chem, 2008).

The term logD denotes lipophilicity at a set pH, counting ionised and neutral species. Usually Ki stands for the equilibrium dissociation constant of an inhibitor or competing ligand from its target. Read a high Ki as weaker binding. One may read the EC50 as the concentration needed to bring the measured effect to its halfway point.

SMILES strings stand for the structures.

Chain of D(1A) dopamine receptor (P50130 whole entry): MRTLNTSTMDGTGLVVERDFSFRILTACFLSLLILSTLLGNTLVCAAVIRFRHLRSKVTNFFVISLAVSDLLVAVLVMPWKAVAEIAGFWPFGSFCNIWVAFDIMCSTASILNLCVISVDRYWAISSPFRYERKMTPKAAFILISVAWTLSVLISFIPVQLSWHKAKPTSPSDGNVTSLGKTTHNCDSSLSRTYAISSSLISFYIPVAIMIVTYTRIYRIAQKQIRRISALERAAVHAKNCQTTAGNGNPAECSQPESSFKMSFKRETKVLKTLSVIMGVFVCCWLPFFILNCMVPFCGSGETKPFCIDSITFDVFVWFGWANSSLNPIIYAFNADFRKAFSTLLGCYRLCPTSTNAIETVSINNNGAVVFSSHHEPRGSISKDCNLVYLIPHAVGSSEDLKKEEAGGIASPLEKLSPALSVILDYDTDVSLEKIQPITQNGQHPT

Turning to `[18F]c1cccc(N2CCN(Cc3cc4ccccn4n3)CC2)n1`, the logD in [1] came to 1.78. Further, the remaining at 1.5 h in series [2] is > 99%.

`Brc1cccc(N2CCN(Cc3cc4ccccn4n3)CC2)n1`: the inhibitory constant (Ki) in series [3] is 550 nM; in [4], 930 nM; in [5], 360 nM; in [6], 880 nM; in [7], 240 nM; in [8], 7.9 nM. Also, the Ki worked out at 18000 nM in [9] and 4400 nM in series [10].

In the case of `FCCOc1ccccc1N1CCN(Cc2cc3ccccn3n2)CC1`, the inhibition constant (Ki) turned out to be 79 nM in series [3]; 940 nM in series [4]; 5700 nM in series [5]; 46 nM in series [6]; 40 nM in series [7]; 1.3 nM in series [8]. Moreover, the Ki in [9] amounted to 4800 nM; in [10], 13000 nM. Moreover, the Ratio Ki in series [11] amounted to 35; in [13], 723; in series [15] it was 61. The Efficacy in series [12] is recorded as 49%. Besides, in series [14], the EC50 came to 0.8 nM.

As to `[18F]CCOc1ccc(N2CCN(Cc3cc4ccccn4n3)CC2)cc1`, the log distribution coefficient (logD) in [1] came out at 1.99. Also, the remaining at 1.5 h in series [2] is > 99%.

Turning to `Oc1ccccc1N1CCN(Cc2cnn3ccccc23)CC1`, the Ki stood at 4700 nM in series [3]; 2200 nM in series [4]; 680 nM in series [5]; 4500 nM in series [6]; 26 nM in [7]; 44 nM in [8]. Moreover, the values for the inhibitory constant (Ki) in [9] and in series [10] were 2800 nM and 1500 nM, respectively.

As to `CCc1cc(Cl)c(OC)c(C(=O)NC[C@@H]2CCCN2CC)c1O`, the Activity in series [16] was determined as 65%.

As to `Clc1ccc(N2CCN(Cc3cc4ccccn4n3)CC2)cc1`, the Activity in series [16] amounted to 78%. For the same molecule, the inhibitory constant (Ki) in series [5] was 1700 nM; in series [7] it was 270 nM; in series [8] it was 2.2 nM. Further, the values for the Ratio Ki in [11], in series [13] and in series [15] were 1550, 2410 and 2860, respectively. Also, the Efficacy in series [12] is <3%.

In the case of `CCCN1CCC[C@@H]2Cc3n[nH]cc3C[C@H]21` [QUINPIROLE], the EC50 in series [14] came out at 7.1 nM.

In the case of `FCCOc1ccc(N2CCN(Cc3cc4ccccn4n3)CC2)cc1`, the Ki in series [3] worked out at 50000 nM; in series [4], 15000 nM; in series [5] it was 1400 nM; in series [6], 30000 nM; in [7], 4100 nM; in series [8], 13 nM. Moreover, the inhibition constant (Ki) in [9] was determined as 29000 nM; in series [10] it was 5500 nM. Further, the Ratio Ki was 2310 in [11], 1150 in [13] and 3850 in series [15]. Further, the Efficacy in series [12] is -37%. In addition, the half-maximal effective concentration (EC50) in [14] was 9.1 nM.

For `[18F]c1cccc(N2CCN(Cc3cnn4ccccc34)CC2)n1`, the pH-dependent lipophilicity (logD) in series [1] turned out to be 1.98. The remaining at 1.5 h in [2] is > 98%.

With `FCCOc1ccc(N2CCN(Cc3cnn4ccccc34)CC2)cc1`, the inhibition constant Ki turned out to be 79000 nM in series [3]; 8700 nM in series [4]; 13000 nM in series [5]; 66000 nM in series [6]; 4500 nM in [7]; 28 nM in series [8]. For the same molecule, the inhibitory constant (Ki) was determined as 33000 nM in series [9] and 14000 nM in series [10]. Further, the Ratio Ki amounted to 2360 in series [11], 311 in series [13] and 2820 in series [15]. The Efficacy in series [12] is on record as -41%. For the same molecule, the concentration giving a half-maximal response (EC50) in series [14] was 18 nM.

`Fc1cccc(N2CCN(Cc3cc4ccccn4n3)CC2)n1`: the Ki in series [3] turned out to be 1700 nM; in series [4], 3400 nM; in series [5] it was 1200 nM; in [6], 3400 nM; in series [7], 910 nM; in series [8], 24 nM. For the same molecule, the Ki was 30000 nM in series [9] and 9700 nM in series [10]. Also, the Ratio Ki came to 142 in series [11], 142 in [13] and 71 in [15].

`[18F]CCOc1ccccc1N1CCN(Cc2cnn3ccccc23)CC1` returned a logD in [1] of 2.15.

In the case of `Oc1ccc(N2CCN(Cc3cnn4ccccc34)CC2)cc1`, the inhibition constant (Ki) in series [3] is 87000 nM; in series [4], 3400 nM; in series [5], 12000 nM; in [6], 6100 nM; in series [7], 82 nM; in [8], 20 nM. The Ki stood at 9900 nM in [9] and 24700 nM in series [10].

Regarding `Fc1cccc(N2CCN(Cc3cnn4ccccc34)CC2)n1`, the Ki in [3] turned out to be 220 nM; in series [4] it was 590 nM; in [5], 290 nM; in series [6], 330 nM; in series [7], 87 nM; in [8], 8.8 nM. For the same molecule, the Ki in series [9] was 7300 nM; in series [10] it was 5400 nM. The results for the Ratio Ki in series [11], in [13] and in [15] were 38, 67 and 25, respectively.

Take `Brc1cccc(N2CCN(Cc3cnn4ccccc34)CC2)n1`: the Ki in series [3] came out at 150 nM; in series [4] it was 410 nM; in series [5], 120 nM; in [6], 210 nM; in series [7] it was 21 nM; in series [8], 2.6 nM. Further, the inhibitory constant (Ki) came to 3900 nM in series [9] and 1200 nM in [10].

For `FCCOc1ccccc1N1CCN(Cc2cnn3ccccc23)CC1`, the Ki in series [3] amounted to 180 nM; in [4], 320 nM; in series [5] it was 120 nM; in series [6], 150 nM; in series [7], 5.4 nM; in series [8] it was 1.6 nM. For the same molecule, the Ki in series [9] is 2500 nM; in [10], 2900 nM. Moreover, in series [12], the Efficacy was determined as 71%. For the same molecule, the EC50 in series [14] was 1 nM.

On to `Clc1ccc(N2CCN(Cc3cnn4ccccc34)CC2)cc1` [FAUC 113], for which the inhibition constant Ki was 1400 nM in series [5], 240 nM in series [7] and 5.8 nM in series [8]. The Efficacy in [12] is listed as 26%.

On to `[18F]CCOc1ccc(N2CCN(Cc3cnn4ccccc34)CC2)cc1`, for which the log distribution coefficient (logD) in series [1] was found to be 2.12. In addition, the remaining at 1.5 h in [2] was > 96%.
